According to ChEMBL document CHEMBL2203171, “The use of small molecule probes to study spatially separated stimulus-induced signaling pathways” (Bioorg Med Chem Lett, 2012):
The source made the active and inactive calls. The rule behind the calls is not given here.

What was measured:
Format in all cases: cell-based
[1] = target: T1, Toll-like receptor 9 (Mus musculus) (UniProt Q9EQU3); assay: Inhibition of MyD88 recruitment to TLR9 in C57BL/6 mouse BMDM cells assessed as inhibition of CpG-induced IkappaBalpha phosphorylation up to 90 mins by Western blot analysis
T1 sequence (whole entry): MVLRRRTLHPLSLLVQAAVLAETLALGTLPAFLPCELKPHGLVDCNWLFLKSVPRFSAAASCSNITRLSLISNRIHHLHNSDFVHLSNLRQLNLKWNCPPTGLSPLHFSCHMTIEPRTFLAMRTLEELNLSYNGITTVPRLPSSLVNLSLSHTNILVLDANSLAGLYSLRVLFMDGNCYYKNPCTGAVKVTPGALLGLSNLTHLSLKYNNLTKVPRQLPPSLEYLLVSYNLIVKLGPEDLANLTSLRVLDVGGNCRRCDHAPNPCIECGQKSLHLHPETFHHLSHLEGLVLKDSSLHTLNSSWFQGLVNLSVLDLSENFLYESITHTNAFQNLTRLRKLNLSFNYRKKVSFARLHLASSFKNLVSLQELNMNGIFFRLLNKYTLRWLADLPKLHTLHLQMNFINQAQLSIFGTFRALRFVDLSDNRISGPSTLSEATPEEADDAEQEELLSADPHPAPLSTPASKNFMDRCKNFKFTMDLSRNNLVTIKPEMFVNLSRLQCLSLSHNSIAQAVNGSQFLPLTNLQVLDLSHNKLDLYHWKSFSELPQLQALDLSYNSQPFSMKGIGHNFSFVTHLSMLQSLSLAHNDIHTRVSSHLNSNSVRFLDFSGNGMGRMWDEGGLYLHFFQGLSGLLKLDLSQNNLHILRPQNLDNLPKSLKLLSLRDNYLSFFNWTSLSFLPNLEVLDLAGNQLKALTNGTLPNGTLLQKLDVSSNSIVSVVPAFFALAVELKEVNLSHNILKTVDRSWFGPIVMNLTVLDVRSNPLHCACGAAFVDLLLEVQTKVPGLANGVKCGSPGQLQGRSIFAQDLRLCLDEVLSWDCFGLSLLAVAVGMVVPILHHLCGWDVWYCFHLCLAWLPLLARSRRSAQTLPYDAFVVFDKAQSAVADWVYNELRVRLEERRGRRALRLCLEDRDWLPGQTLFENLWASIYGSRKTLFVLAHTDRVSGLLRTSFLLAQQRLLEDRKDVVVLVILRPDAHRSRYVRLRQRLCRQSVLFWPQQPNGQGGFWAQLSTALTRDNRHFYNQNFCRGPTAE
Summary of the method: (§1)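 Bone marrow macrophages from C57BL/6 mice, grown in 70% growth medium (DMEM, 10% FBS) plus 30% L929-conditioned medium and given fresh medium 12-14 h before stimulation. Stimuli: IL-1 40 ng/ml, HKSA ~10^8 cfu/ml, pI:pC 50 μg/ml or CpG 10 μg/ml, ± compound at 10 μM (final) added from a 200x DMSO stock. IκBα and p38 profiled by immunoblot. Three independent experiments, quantitated and normalized.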

[2] = target: T2, Toll-like receptor 3 (Mus musculus) (UniProt Q99MB1); assay: Inhibition of TRIF recruitment to TLR3 in C57BL/6 mouse BMDM cells assessed as inhibition of pI:pC-induced p38 MAPK activity up to 90 mins; summary of the method: as §1
T2 sequence (whole entry): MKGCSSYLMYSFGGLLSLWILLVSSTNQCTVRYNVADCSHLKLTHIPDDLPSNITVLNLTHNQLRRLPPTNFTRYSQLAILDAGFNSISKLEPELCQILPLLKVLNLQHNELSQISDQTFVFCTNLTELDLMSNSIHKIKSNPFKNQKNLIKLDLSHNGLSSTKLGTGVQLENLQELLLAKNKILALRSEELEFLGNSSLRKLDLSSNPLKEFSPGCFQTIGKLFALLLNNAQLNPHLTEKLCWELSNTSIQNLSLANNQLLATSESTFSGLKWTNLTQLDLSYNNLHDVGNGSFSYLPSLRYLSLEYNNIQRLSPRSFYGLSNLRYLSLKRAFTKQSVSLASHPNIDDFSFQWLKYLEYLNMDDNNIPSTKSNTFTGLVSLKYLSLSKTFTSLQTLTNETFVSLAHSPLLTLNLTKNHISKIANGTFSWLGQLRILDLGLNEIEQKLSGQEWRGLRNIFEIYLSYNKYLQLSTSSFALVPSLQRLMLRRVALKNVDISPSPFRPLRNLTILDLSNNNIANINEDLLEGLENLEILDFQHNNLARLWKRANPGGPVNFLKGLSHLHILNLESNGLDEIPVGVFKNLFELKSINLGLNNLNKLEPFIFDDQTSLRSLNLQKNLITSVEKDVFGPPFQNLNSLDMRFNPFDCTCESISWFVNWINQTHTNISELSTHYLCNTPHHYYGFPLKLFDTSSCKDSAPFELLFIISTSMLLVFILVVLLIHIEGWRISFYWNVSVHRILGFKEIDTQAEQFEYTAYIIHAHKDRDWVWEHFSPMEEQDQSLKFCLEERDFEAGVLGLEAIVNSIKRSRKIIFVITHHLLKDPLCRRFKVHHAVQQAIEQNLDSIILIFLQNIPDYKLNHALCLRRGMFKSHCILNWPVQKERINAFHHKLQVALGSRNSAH

[3] = target: T3, Inhibitor of nuclear factor kappa-B kinase subunit beta (Mus musculus) (UniProt O88351); assay: Inhibition of IKKbeta in C57BL/6 mouse BMDM cells assessed as inhibition of TNFalpha-induced IkappaBalpha degradation at 50 uM up to 90 mins by Western blot analysis
T3 sequence (whole entry): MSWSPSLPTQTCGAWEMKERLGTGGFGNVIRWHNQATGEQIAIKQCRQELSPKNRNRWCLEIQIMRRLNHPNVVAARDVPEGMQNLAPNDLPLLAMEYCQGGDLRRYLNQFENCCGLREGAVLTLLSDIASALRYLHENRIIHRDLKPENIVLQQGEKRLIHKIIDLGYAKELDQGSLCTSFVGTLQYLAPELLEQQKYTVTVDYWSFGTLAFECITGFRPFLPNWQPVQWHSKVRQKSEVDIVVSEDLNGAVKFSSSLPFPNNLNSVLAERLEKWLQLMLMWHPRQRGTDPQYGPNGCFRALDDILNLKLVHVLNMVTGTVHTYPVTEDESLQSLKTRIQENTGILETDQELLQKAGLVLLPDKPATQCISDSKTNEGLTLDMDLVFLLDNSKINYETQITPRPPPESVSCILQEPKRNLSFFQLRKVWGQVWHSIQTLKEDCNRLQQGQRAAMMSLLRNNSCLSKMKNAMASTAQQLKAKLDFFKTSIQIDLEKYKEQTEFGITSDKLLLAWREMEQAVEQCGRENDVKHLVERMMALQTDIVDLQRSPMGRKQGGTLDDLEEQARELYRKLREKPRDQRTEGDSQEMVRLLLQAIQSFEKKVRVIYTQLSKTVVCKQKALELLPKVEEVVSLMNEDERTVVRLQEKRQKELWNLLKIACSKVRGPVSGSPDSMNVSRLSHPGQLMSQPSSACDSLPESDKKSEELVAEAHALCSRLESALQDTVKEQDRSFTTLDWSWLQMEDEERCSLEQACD

Structure (SMILES) | inhibition [1] | inhibition [2] | inhibition [3]
O=C(CCCCCN1C(=O)CCC1=O)Oc1ccc2cc(C(C(=O)NCc3ccccc3)N(C(=O)Cc3ccc4c(c3)OCO4)C3CC3)ccc2c1 (stereo not given) | Active |  | 
O=C(CCCCCN1C(=O)C=CC1=O)Oc1ccc2cc(C(C(=O)NCc3ccccc3)N(C(=O)Cc3ccc4c(c3)OCO4)C3CC3)ccc2c1 (stereo not given) | Active | inactive | inactive
O=C(CCCCCCCC(=O)ON1C(=O)CCC1=O)Oc1ccc2cc(C(C(=O)NCc3ccccc3)N(C(=O)Cc3ccc4c(c3)OCO4)C3CC3)ccc2c1 (stereo not given) | Active |  | 
